Experimental findings from the EternaBench riboswitch data are described below.

In the data set the test system is MS2 coat protein. Put plainly: apparent Kd, MS2 coat protein; higher = weaker binding; RNA-MaP array. The method in brief:
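Fluorescently labeled MS2 coat protein, from 1.5 nM to 3 μM, was incubated at room temperature with designed RNAs transcribed on an Illumina sequencing chip from sequenced DNA templates. Times ran from 0.8–1.5 h at the lowest concentrations to 10–20 min at the highest, in Tris-HCl pH 7.5 buffer with KCl, MgCl2, BSA, DTT, tRNA and Tween20, with or without input ligand. Each apparent Kd is the median of per-cluster binding-curve fits, and designs with fewer than 10 measured clusters were excluded.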

[1] abbreviates: designed as: ON switch for flavin mononucleotide, no ligand.
The mark [2] stands for this setting: ligand present: flavin mononucleotide, designed as: ON switch for flavin mononucleotide.
Where [3] appears, read: designed as: OFF switch for flavin mononucleotide, no ligand.
[4] abbreviates: ligand present: flavin mononucleotide, designed as: OFF switch for flavin mononucleotide.
[5] abbreviates: designed as: OFF switch for tryptophan, no ligand.
Where [6] appears, read: ligand present: tryptophan, designed as: OFF switch for tryptophan.

“GCAGGCGUUAAGAAGGUUCUCCCACAUGAGGAUCACCCAUGUUGACAUGCUAGAGUCAUUACAAGAAAGGAUAUUAGCGAAUUG”: the apparent Kd (in general, the concentration giving half-maximal binding under the conditions of the assay) reads like this: under setting [1], 114 nM; under setting [2], 25.8 nM.
As for “UACGGAGCUCAGAAGGGACACUGCGGAGAUAUGUCAGGAUAUGACUUCUUAUCGUGUGGUGACAUGAGGAUCACCCAUGUGCUU”, the “apparent Kd” value is, setting by setting: under setting [3], 209 nM; under setting [4], 338 nM.
Regarding “GGUUAACAUGAGGAUCACCCAUGUCUUGAUACCAGUCGUUAUCUUGACCCUUGGCAGCAAGAUGACCGUUAGCAGCCGUCUUCUC”, the “apparent Kd” value is, setting by setting: (designed as: ON switch for theophylline, no ligand) 13.2 nM; (ligand present: theophylline, designed as: ON switch for theophylline) 19.5 nM.
Regarding “ACGGGAGCAGAAGGAUAUAGGGUAGGUAUUAGACUAGAAGGACUCUUACAUGAGGAUCACCCAUGUAGUUCAGAAUGGGAAAUC”, the “apparent Kd” value is 45.5 nM under setting [1] and 40.4 nM under setting [2].
As for “CCAGCUCUAUAGGAUAUUCUUGAUGAAGACACGGAAGAAGGAUAGACAUGAGGAUCACCCAUGUCCUUACAUGU”, the “apparent Kd” value under setting [3] was 19.4 nM and the “apparent Kd” value under setting [4] was 17.3 nM.
As for “UCGCUGUAAGGAUAUACUCCGUUACUGUGUUAUAACGGACCGUAGAAGGUACAUGAGGAUCACCCAUGUGAAGU”, the “apparent Kd” value reads like this: under setting [3], 11.1 nM; under setting [4], 17.8 nM.
Take “UUAGAAUACUAAGGAUAUGAUUAUGGCGCACCGCUGUCCGGUGUACAUGAGGAUCACCCAUGUAAUCAGAAGGUAGACUUGUCC”: the “apparent Kd” value under setting [1] worked out at 9.94 nM and the “apparent Kd” value under setting [2] was 8.91 nM.
Take “UACCUUAGCAACAUGAGGAUCACCCAUGUUUGGUGGCGAAUUAGAAGGGACAGCAUUUAUACAAGUCAGGAUAUAAUUUAGGGA”: the “apparent Kd” value reads like this: under setting [3], 16.5 nM; under setting [4], 11.6 nM.
With “UACCUUAUGGAGAAGGCACGUCUCAGAGGAGCAACAUGAGGAUCACCCAUGUACCUGGGCUGAAGUGAGGAUAUCCAAAUCCCA”, the “apparent Kd” value worked out at 14.4 nM under setting [1] and 7.18 nM under setting [2].
As to “ACAUGAGGAUCACCCAUGUCUACGAAGGUCGAAAUUAAUACCAGAAGGCGCGUCGACUAAGAGUGCGAGGAUAUGGUGUGUCGA”, the “apparent Kd” value reads like this: under setting [1], 52 nM; under setting [2], 9.96 nM.
Consider “GACAAGACAGGAUAUACAUAUAUGUAGCACGAAGAGUUAAGACAUGAGGAUCACCCAUGUAGAAGGGUCAUAAA”, for which the “apparent Kd” value by setting is: under setting [3], 19.2 nM; under setting [4], 17.7 nM.
The matching figures for “AUGUCGGCAGGAUAUACUGGAACUUGACCCGUGAACACGAUACAUGAGGAUCACCCAUGUAGAAGGGCCUAAAA”: 11.5 nM and 43.4 nM.
For “CCUAUCAAACGAGGAUAUGUGCGGACAAGAAACACAGAAGGCGAACCACAUGAGGAUCACCCAUGUACGAAGACAAAGCAAGAA”, the “apparent Kd” value runs as follows: under setting [1], 22.7 nM; under setting [2], 14.5 nM.
Consider “ACUAUUCAUUAUGGCACAUGAGGAUCACCCAUGUAGUGCGAACAGGAUAUACAAAAGAAUGUCAAGUAGAAGGGUUCCAGGUUC”, for which the “apparent Kd” value under setting [1] amounted to 28 nM and the “apparent Kd” value under setting [2] was 19.8 nM.
In the same order, the values of “GUGCUACAUGAGGAUCACCCAUGUGUGUAACAACAAGGAUAUGAUGCUUUGCCCGAAAGGUCAGAAGGUGUACGGC” are 12.9 nM and 11.1 nM.
With “GGGUGAAGUGAGAAGGUUGGUGCUAGUUAAUUCAAAGGAUAUCAUUACUACGACAUGAGGAUCACCCAUGUAGCUGUACUGGAA”, the “apparent Kd” value worked out at 14.3 nM under setting [3] and 12.4 nM under setting [4].
On to “CCGGAGACCGUGUCAGCGGAAGCAAGAACACGAGGACCGGUACGGCCGCCACUCGAAAGAAGACAUGAGGAUCACCCAUGUCCAU”, for which the “apparent Kd” value under setting [5] was 12 nM and the “apparent Kd” value under setting [6] was 13.9 nM.
Take “AGCACAAAGUAGAAGGGUAGCACCGAUUUUCAUACAGGAUAUACGAAGGCAGGGUCAACAUGAGGAUCACCCAUGUUACCGCUU”: the “apparent Kd” value was 5.59 nM under setting [1] and 5.39 nM under setting [2].
As to “CGACACCAGGCAAUCCAUCACCCGGCUGAUACCAGCUCUUUUGGAAGCCCUUGGCAGCAGAGAACAUGAGGAUCACCCAUGUCAG”, the “apparent Kd” value is, setting by setting: (designed as: OFF switch for theophylline, no ligand) 14.6 nM; (ligand present: theophylline, designed as: OFF switch for theophylline) 21.2 nM.
On to “UAUUGGAUGACAGGAUAUCUACGAAGAAGUUGACAUGAGGAUCACCCAUGUAGGGUGUGGAGCAUAGAGAAGGGUCAGAACCUC”, for which the “apparent Kd” value came out at 702 nM under setting [3] and 440 nM under setting [4].
In the same order, the values of “UAUACUAAUGUCAGGAUAUUAUAAAGUAAGAUAUAUAAGAAGGGACAUGAGGAUCACCCAUGUGACAAGGACGA” are 13.4 nM and 29.8 nM.
On to “AAUCCUAAUGUCAGGAUAUUGCAGAAGCCAGAACACAAGAAGGGACAUGAGGAUCACCCAUGUAUAGUCACAUA”, for which the “apparent Kd” value came to 22.4 nM under setting [3] and 59.1 nM under setting [4].
Regarding “AGUUUUAUCGUGUAGGAUAUGGGAUAAUCAACAUGAGGAUCACCCAUGUCAUGAGUGACAAGCGACCAGAAGGACACCAAUACAAC”, the “apparent Kd” value worked out at 400 nM under setting [1] and 55.8 nM under setting [2].
As for “UUCGACCACGAGAAGGUGACGAAGGCCGAUUGUCAAGGAUAUCGACACAUGAGGAUCACCCAUGUCAGAGCGGGACUAACUAAA”, the “apparent Kd” value came out at 22.6 nM under setting [1] and 12.8 nM under setting [2].
As for “AUUUUGGGAGGAUAUACAUGAGGAUCACCCAUGUUUUAGAACGUAAGAGAAUCCGGAGGUAGAAGGCCCUUCUG”, the “apparent Kd” value reads like this: under setting [3], 180 nM; under setting [4], 212 nM.
As to “AAAUCAAAGCAGAAGGAACAAUAAGCAUAAAGGUUAGGAUAUGCGUCAACGCAAAGUACAUGAGGAUCACCCAUGUUUAUAAGC”, the “apparent Kd” value runs as follows: under setting [1], 7.37 nM; under setting [2], 6.77 nM.
As for “UUGAUAGCAGGAUAUACCAGUCAUGUCUCGCAAUUUACCCGACAUGAGGAUCACCCAUGUAGAAGGGCUGUUUA”, the “apparent Kd” value came to 15.3 nM under setting [3] and 14.5 nM under setting [4].
“UCAGUGGGUUCGGCCGCCACUUGAGUGAUGGUGCCUCAAUAAGUCUACAUGAGGAUCACCCAUGUAAGGACCGGGAAUUUUAUGG”: the “apparent Kd” value runs as follows: under setting [5], 35.3 nM; under setting [6], 32.5 nM.
With “AUAGAUAAGCAGAAGGGCUUGAGAUCCGUAACUAUUGACAUGAGGAUCACCCAUGUUCGUCCCUAGCAGGAUAUGCAAAGAAGC”, the “apparent Kd” value is, setting by setting: under setting [1], 61.2 nM; under setting [2], 22.5 nM.
For “UCGAUACCUCUAAUGAAGACAUGAGGAUCACCCAUGUUUAACAGAAGGUAGUCGGGAAGAUAGACUAAGGAUAUGUUGCAGGUG”, the “apparent Kd” value by setting is: under setting [3], 9.63 nM; under setting [4], 24.3 nM.
In the same order, the values of “UCGGAUACUGUAGGAUAUCGACCAAAUUUUCCUCGAGAAGGACAUCUAUAUAUAGAGAACAUGAGGAUCACCCAUGUGUUUUUG” are 15 nM and 15.2 nM.
In the case of “CGGAUUUGGUAGAAGGUUUCGUCACAUAUCGCAAAAGGAUAUACUAAACAUGAGGAUCACCCAUGUGUCGUGGGAGUUAAUUCA”, the “apparent Kd” value under setting [3] was 72.3 nM and the “apparent Kd” value under setting [4] is 70.5 nM.
Regarding “UACGUGUUAGGAUAUCGAGUAGUAUGGCUGGCCUGCAAAACCGAGAAGGAACAUGAGGAUCACCCAUGUAUCUU”, the “apparent Kd” value was 8.05 nM under setting [3] and 11.3 nM under setting [4].
Regarding “AUUCGGUCAGGAUAUAGCGCACGCCGACGAACAUGUGGCGGCUAGAAGGGACAUGAGGAUCACCCAUGUCGGGC”, the “apparent Kd” value is 8.41 nM under setting [3] and 10.7 nM under setting [4].
On to “CGUAAUGCACUAGGAUAUGUUGUAUAUACAACGACAGAAGGAGUUCCACAUGAGGAUCACCCAUGUCCAAACCAAUACUCAUCG”, for which the “apparent Kd” value under setting [1] amounted to 78.2 nM and the “apparent Kd” value under setting [2] stood at 64 nM.
For “CCGGAAUUGCAGGAUAUACGCAAACCACAUGCUGUAGAAGGGCAAACAUGAGGAUCACCCAUGUGGUCGAGCAG”, the “apparent Kd” value was 13.4 nM under setting [3] and 17.9 nM under setting [4].
In the case of “AAGAAGUACCAGAAGGGAGGAGGAAAUCUACAUGAGGAUCACCCAUGUACUUGCGGAUUUAAAUCUCAGGAUAUGGGAUACACA”, the “apparent Kd” value is 49.7 nM under setting [1] and 12.9 nM under setting [2].
Regarding “GUGAAACAUGAGGAUCACCCAUGUUAGGAUAUAGGUAACCUAGUACAUGAUCUGCUGGCUAGAAGGAACUGGAU”, the “apparent Kd” value under setting [3] amounted to 14.2 nM and the “apparent Kd” value under setting [4] was determined as 11.5 nM.
In the case of “GCUAGCGGUAAGAAGGCAUAGACCAAAACUUCAUGAGGAUAUUAUUUGCGGCAUUCGCUCCAAGGACAUGAGGAUCACCCAUGU”, the “apparent Kd” value was 15.4 nM under setting [1] and 16.3 nM under setting [2].
For the sequence “UCUAGUGCAUAGGAUAUCAUGGUUCAUUAGUACUGAGAAGGAUGCACAUGAGGAUCACCCAUGUUCUCUGACAG”, the “apparent Kd” value came out at 26.2 nM under setting [3] and 80.5 nM under setting [4].
For “UAGCAUAGUACGGCCGCCACUCCUGGUUCCCGGCCGUGUGUAAGACAUGAGGAUCACCCAUGUAGGAGGACCGGGUAUCGCUUGC”, the “apparent Kd” value runs as follows: (designed as: ON switch for tryptophan, no ligand) 14 nM; (ligand present: tryptophan, designed as: ON switch for tryptophan) 15.2 nM.
As to “ACAUGGAGGACAGGAUAUCCAUCUGGCCACCACGGAGAAGGGUCCACCCGACAUGAGGAUCACCCAUGUAUCAACGUGAUGAGU”, the “apparent Kd” value came to 23 nM under setting [1] and 18.1 nM under setting [2].
On to “CCACGGAGUUUAGGAUAUGUCGGCUUGGAGUUUACAGAAGGAAAUUGCGCAGCCACAUGAGGAUCACCCAUGUUCGGAAAUACG”, for which the “apparent Kd” value is, setting by setting: under setting [1], 31 nM; under setting [2], 21.4 nM.
For “GACAUGAGGAUCACCCAUGUGGGAAAGGUGUACUCUUGCGACUAGGAUAUGUUGUGGUCCCAGAGACAGAAGGAGUGGCGACGU”, the “apparent Kd” value reads like this: under setting [3], 52.1 nM; under setting [4], 42 nM.
The matching figures for “CGGAAACAAGUAGGAUAUCACUUGAAUGUACAUGAGGAUCACCCAUGUUCCUUACGGCCGCGUUUUGAGAAGGACUAUUCAAAA”: 17.6 nM and 15 nM.
Consider “ACGAACAUGAGGAUCACCCAUGUUGUUUCUAAGACUCGGUCAAGAAGGUGUCGUUACGAGUCGAACAAGGAUAUUGAUCCGAAC”, for which the “apparent Kd” value is 28.6 nM under setting [1] and 20.6 nM under setting [2].
“GGAUAACCGAAGAAGGAGGUUUGUAUGGAAUACCUAGGAUAUUCGCGAGCGUGGGCCACAUGAGGAUCACCCAUGUCGGCAGUU”: the “apparent Kd” value by setting is: under setting [3], 12.8 nM; under setting [4], 10.4 nM.
